Test results taken from ChEMBL document CHEMBL1914331, “N-O chemistry for antibiotics: discovery of N-alkyl-N-(pyridin-2-yl)hydroxylamine scaffolds as selective antibacterial agents using nitroso Diels-Alder and ene chemistry” (J Med Chem, 2011).

What was measured:
PC-3 = assay: Cytotoxicity against human PC3 cells; assay type: cell-based
HeLa = assay: Cytotoxicity against human HeLa cells; assay type: cell-based
Micrococcus luteus = assay: Antimicrobial activity against Micrococcus luteus ATCC 10240 after 24 hrs by Kirby-Bauer agar diffusion assay; assay type: functional
Outline: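 Modified Kirby-Bauer well diffusion. Overnight LB cultures (18–24 h) were standardized in 0.9% saline to 0.5 McFarland and mixed into melted MHII agar at 47–50 °C, giving ~5×10³ CFU/mL. 9 mm wells received 50 µL of 2.0 mM compound in 10:1 MeOH:DMSO. Plates were incubated 24 h at 37 °C, then growth-inhibition zone diameter was measured (mm) by caliper.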

MCF7 = assay: Cytotoxicity against human MCF7 cells; assay type: cell-based

Row | SMILES | Activity (PC-3) | Activity (HeLa) | diameter of the inhibition zone (DIZ) (Micrococcus luteus) | Activity (MCF7)
1 | CC(C)O[C@@H]1C=C[C@@H](N(O)c2ccc(Br)cn2)CC1 (relative stereo) | Non-toxic | Non-toxic | >14 mm | Non-toxic
2 | Brc1ccc(N2OC3C=CC2CC3)nc1 (racemic) | Non-toxic | Non-toxic | <=14 mm | Non-toxic
3 | CC(C)(C)OC1C=C[C@@H](N(O)c2ccc(Br)cn2)C1 (mixture of isomers) | Non-toxic | Non-toxic | >14 mm | Non-toxic
4 | C=C(C)C(C)N(O)C(=O)[C@H](C)NC(=O)OC(C)(C)C (mixture of isomers) | Non-toxic | Non-toxic | <=14 mm | Non-toxic
5 | O[C@@H]1C=CCC[C@H]1N(O)c1ccc(Br)cn1 (racemic) | Non-toxic | Non-toxic | >14 mm | Non-toxic
6 | COC1C=C[C@@H](N(O)c2cccc(C)n2)C1 (mixture of isomers) | Non-toxic | Non-toxic | >14 mm | Non-toxic
7 | CO[C@@H]1C=CCC[C@H]1N(O)C(=O)Cc1ccccc1 (relative stereo) | Non-toxic | Non-toxic | <=14 mm | Non-toxic
8 | O=C(c1ccccc1)N1OC2C=CC21 (racemic) | Non-toxic | Non-toxic | <=14 mm | Non-toxic
9 | Cc1cccc(N(O)[C@@H]2CCC=C[C@H]2OC(C)C)n1 (racemic) | Non-toxic | Non-toxic | >14 mm | Non-toxic
10 | C=C(C)C(C)(C)N(O)c1cc(C)on1 | Non-toxic | Non-toxic | >14 mm | Non-toxic
11 | CO[C@@H]1C=C[C@@H](N(O)C(=O)Cc2ccccc2)C1 (racemic) | Non-toxic | Non-toxic | <=14 mm | Non-toxic
12 | CC1=CCCCC1N(O)c1cc(C)on1 (racemic) | Non-toxic | Non-toxic | >14 mm | Non-toxic
13 | CCc1cccc(N=O)n1 | Non-toxic | Non-toxic | <=14 mm | Non-toxic
14 | CC(C)(C)O[C@@H]1C=CCC[C@H]1N(O)c1ccc(Br)cn1 (racemic) | Non-toxic | Non-toxic | >14 mm | Non-toxic
15 | COc1ccc(CON(C)c2ccccn2)cc1 | Non-toxic | Non-toxic | <=14 mm | Non-toxic
16 | Brc1ccc(N2OC3C=CC2C3)nc1 (racemic) | Non-toxic | Non-toxic | <=14 mm | Non-toxic
17 | C=C(CN(O)c1cc(C)on1)c1ccccc1 | Non-toxic | Non-toxic | >14 mm | Non-toxic
18 | CC(C)(C)OC1C=C[C@@H](N(O)c2ccc(Cl)cn2)C1 (mixture of isomers) | Non-toxic | Non-toxic | >14 mm | Non-toxic
19 | C[C@H](NC(=O)OC(C)(C)C)C(=O)NO | Non-toxic | Non-toxic | <=14 mm | Non-toxic
20 | Cc1nc(N=O)ccc1Br | Non-toxic | Non-toxic | <=14 mm | Non-toxic
21 | COc1ccc(CON(Cc2ccc(C(F)(F)F)cc2)c2ccccn2)cc1 | Non-toxic | Non-toxic | <=14 mm | Non-toxic
22 | Clc1ccc(N2OC3C=CC2C3)nc1 (racemic) | Non-toxic | Non-toxic | <=14 mm | Non-toxic
23 | CO[C@@H]1C=CC[C@H]1N(O)C(=O)OC(C)(C)C (racemic) | Non-toxic | Non-toxic | <=14 mm | Non-toxic
24 | COC1C=C[C@@H](N(O)c2cc(C)on2)C1 (mixture of isomers) | Non-toxic | Non-toxic | >14 mm | Non-toxic

Row | SMILES | Activity (PC-3) | Activity (HeLa) | diameter of the inhibition zone (DIZ) (Micrococcus luteus) | Activity (MCF7)
25 | CC(C)(C)O[C@@H]1C=C[C@@H](N(O)C(=O)Cc2ccccc2)C1 (racemic) | Non-toxic | Non-toxic | <=14 mm | Non-toxic
26 | COc1ccc(CON(CCc2ccccc2)c2ccccn2)cc1 | Non-toxic | Non-toxic | <=14 mm | Non-toxic
27 | Cc1cccc(N2OC3C=CC2C3)n1 (racemic) | Non-toxic | Non-toxic | <=14 mm | Non-toxic
28 | Cc1cccc(N2OC3C=CC2CC3)n1 (racemic) | Non-toxic | Non-toxic | <=14 mm | Non-toxic
29 | O=Nc1ccc(I)cn1 | Non-toxic | Non-toxic | <=14 mm | Non-toxic
30 | CC(C)OC1C=C[C@@H](N(O)c2ccc(Cl)cn2)C1 (mixture of isomers) | Non-toxic | Non-toxic | >14 mm | Non-toxic
31 | O=C(NO)c1ccccc1 [BENZOHYDROXAMATE] | Non-toxic | Non-toxic | <=14 mm | Non-toxic
32 | CC(C)O[C@@H]1C=CCC[C@H]1N(O)c1ccc(Br)cn1 (racemic) | Non-toxic | Non-toxic | >14 mm | Non-toxic
33 | O=Nc1ccccn1 | Non-toxic | Non-toxic | <=14 mm | Non-toxic
34 | Cc1cc(N(O)[C@@H]2C=CC(OC(C)(C)C)C2)no1 (mixture of isomers) | Non-toxic | Non-toxic | >14 mm | Non-toxic
35 | Cc1cccc(N(O)[C@@H]2CCC=C[C@H]2OC(C)(C)C)n1 (racemic) | Non-toxic | Non-toxic | >14 mm | Non-toxic
36 | Cc1cccc(N=O)n1 | Non-toxic | Non-toxic | <=14 mm | Non-toxic
37 | CCCCCCN(OCc1ccc(OC)cc1)c1ccccn1 | Non-toxic | Non-toxic | <=14 mm | Non-toxic
38 | Cc1cccc(N(O)[C@@H]2C=C[C@@H](OC(C)C)CC2)n1 (racemic) | Non-toxic | Non-toxic | >14 mm | Non-toxic
39 | COc1ccc(CON(Cc2ccc(OC(F)(F)F)cc2)c2ccccn2)cc1 | Non-toxic | Non-toxic | <=14 mm | Non-toxic
40 | CC(C)(C)O[C@@H]1C=C[C@@H](N(O)c2ccc(Br)cn2)CC1 (racemic) | Non-toxic | Non-toxic | >14 mm | Non-toxic
41 | O[C@@H]1C=C[C@@H](N(O)c2ccc(Br)cn2)C1 (racemic) | Non-toxic | Non-toxic | >14 mm | Non-toxic
42 | Cc1cccnc1N(O)[C@@H]1CC=C[C@H]1OC(C)C (racemic) | Non-toxic | Non-toxic | >14 mm | Non-toxic
43 | C=CCO[C@@H]1C=C[C@@H](N(O)c2ccc(Br)cn2)CC1 (racemic) | Non-toxic | Non-toxic | >14 mm | Non-toxic
44 | C=CCN(OCc1ccc(OC)cc1)c1ccccn1 | Non-toxic | Non-toxic | <=14 mm | Non-toxic
45 | CO[C@@H]1C=CC[C@H]1N(O)c1ccc(Cl)cn1 (racemic) | Non-toxic | Non-toxic | >14 mm | Non-toxic
46 | Cc1cc(N=O)no1 | Non-toxic | Non-toxic | <=14 mm | Non-toxic
47 | COc1ccc(CON(Cc2ccccc2)Cc2ccccn2)cc1 | Non-toxic | Non-toxic |  | Non-toxic
48 | COc1ccc(CON(Cc2ccccc2)c2cccnc2)cc1 | Non-toxic | Non-toxic |  | Non-toxic
